Source: ChEMBL document CHEMBL4229515, “A novel synthesis of 2-arylbenzimidazoles in molecular sieves-MeOH system and their antitubercular activity” (Bioorg Med Chem, 2018)
In brackets after ≈: the same amount, converted by molar mass.

Legend:
[1] = system: Mycobacterium tuberculosis; assay: Antimycobacterial activity against Mycobacterium tuberculosis H37Rv by BACTEC 460 radiometric method; type: functional
Procedure, shortened: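 Radiometric BACTEC assay against the H37Rv strain, run per a previously reported method. Positive controls were rifampicin, streptomycin and isoniazid. The MIC was read in µM.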

[2] = Lipophilicity, log P of the compound; type: physicochemical; conditions: octanol/water
[3] = molecular target: DNA gyrase subunit A/DNA gyrase subunit B (Mycobacterium tuberculosis (strain ATCC 25618 / H37Rv), UniProt P9WG45+P9WG47); assay: Inhibition of Mycobacterium tuberculosis DNA gyrase supercoiling activity using relaxed pBR322 as substrate after 30 mins by agarose gel electrophoresis; type: protein-complex assay
Chain of DNA gyrase subunit A/DNA gyrase subunit B (P9WG45 whole entry): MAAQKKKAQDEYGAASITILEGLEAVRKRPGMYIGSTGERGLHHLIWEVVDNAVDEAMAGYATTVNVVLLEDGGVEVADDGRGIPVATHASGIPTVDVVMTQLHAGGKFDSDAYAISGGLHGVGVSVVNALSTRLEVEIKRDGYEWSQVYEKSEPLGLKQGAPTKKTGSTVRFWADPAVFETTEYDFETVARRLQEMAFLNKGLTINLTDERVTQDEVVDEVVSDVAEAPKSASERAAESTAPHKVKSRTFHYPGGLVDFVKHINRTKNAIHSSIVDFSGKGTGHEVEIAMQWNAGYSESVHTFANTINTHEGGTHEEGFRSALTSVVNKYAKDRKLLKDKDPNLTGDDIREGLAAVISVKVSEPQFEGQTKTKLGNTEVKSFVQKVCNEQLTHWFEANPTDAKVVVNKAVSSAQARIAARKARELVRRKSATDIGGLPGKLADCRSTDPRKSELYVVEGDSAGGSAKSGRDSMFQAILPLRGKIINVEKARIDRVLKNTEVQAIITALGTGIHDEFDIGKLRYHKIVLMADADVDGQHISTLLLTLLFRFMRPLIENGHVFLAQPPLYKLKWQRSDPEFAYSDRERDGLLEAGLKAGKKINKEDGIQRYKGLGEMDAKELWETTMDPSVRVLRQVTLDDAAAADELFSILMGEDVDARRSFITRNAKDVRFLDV
Chain of DNA gyrase subunit A/DNA gyrase subunit B (P9WG47 whole entry): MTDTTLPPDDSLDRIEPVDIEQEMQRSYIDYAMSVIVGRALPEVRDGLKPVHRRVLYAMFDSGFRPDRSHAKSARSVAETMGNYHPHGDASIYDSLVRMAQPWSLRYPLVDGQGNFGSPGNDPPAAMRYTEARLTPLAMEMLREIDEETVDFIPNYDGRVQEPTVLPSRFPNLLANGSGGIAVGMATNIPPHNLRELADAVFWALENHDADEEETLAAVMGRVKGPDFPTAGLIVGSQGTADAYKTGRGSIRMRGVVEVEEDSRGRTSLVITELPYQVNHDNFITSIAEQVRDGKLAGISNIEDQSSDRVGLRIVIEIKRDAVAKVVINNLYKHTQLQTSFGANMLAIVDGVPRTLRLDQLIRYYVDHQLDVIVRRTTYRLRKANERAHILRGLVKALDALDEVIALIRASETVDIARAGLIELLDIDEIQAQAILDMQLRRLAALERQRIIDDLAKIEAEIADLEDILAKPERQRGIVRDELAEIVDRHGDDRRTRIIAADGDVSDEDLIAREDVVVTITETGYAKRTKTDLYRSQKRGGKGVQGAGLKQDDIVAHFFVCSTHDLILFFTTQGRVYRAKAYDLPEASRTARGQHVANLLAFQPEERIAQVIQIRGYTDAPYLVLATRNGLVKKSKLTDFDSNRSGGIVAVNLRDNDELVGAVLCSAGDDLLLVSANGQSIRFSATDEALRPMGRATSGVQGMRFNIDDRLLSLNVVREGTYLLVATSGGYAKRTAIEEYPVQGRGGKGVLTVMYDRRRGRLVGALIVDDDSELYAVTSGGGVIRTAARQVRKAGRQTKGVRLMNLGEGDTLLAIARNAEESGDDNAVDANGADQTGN

SMILES | MIC [1] | logP ([2]; read-out: logP) | IC50 [3] | logP [2]
COc1ccc2c(c1)nc(-c1ccc(F)cc1)n2Cc1ccc(F)cc1 | 285 µM (≈ 99.9 µg/mL) | 5.02 |  | 
c1ccc2c(c1)nc(-c1ccc3c(c1)OCO3)n2Cc1ccc2c(c1)OCO2 | 67 µM (≈ 24.9 µg/mL) | 2.64 | 85.7 µM | 
Fc1ccc(Cn2c(-c3ccc(F)cc3)nc3ccccc32)cc1 | 312 µM (≈ 99.9 µg/mL) | 5.51 |  | 
COc1ccccc1-c1nc2ccccc2[nH]1 | 406 µM (≈ 91.1 µg/mL) | 2.74 |  | 
NNC(=O)c1ccncc1 [ISONIAZID] | 1 µM (≈ 0.137 µg/mL) |  |  | 0.64
COc1ccc2[nH]c(-c3ccc(F)cc3)nc2c1 | 103 µM (≈ 25 µg/mL) | 2.9 | 380 µM | 
COc1ccc2c(c1)nc(-c1ccc3c(c1)OCO3)n2Cc1ccc2c(c1)OCO2 | 24 µM (≈ 9.66 µg/mL) | 4.26 | 294 µM | 
Oc1ccc(-c2nc3ccccc3[nH]2)cc1 | 424 µM (≈ 89.1 µg/mL) | 2.47 |  | 
CO[C@H]1/C=C/O[C@@]2(C)Oc3c(C)c(O)c4c(O)c(c(/C=N/N5CCN(C)CC5)c(O)c4c3C2=O)NC(=O)/C(C)=C\C=C\[C@H](C)[C@H](O)[C@@H](C)[C@@H](O)[C@@H](C)[C@H](OC(C)=O)[C@@H]1C [RIFAMPIN] | 3 µM (≈ 2.47 µg/mL) |  |  | 3.72
[H]/N=C(/N)N[C@H]1[C@H](O)[C@@H](O)[C@H](O[C@@H]2O[C@@H](C)[C@](O)(C=O)[C@H]2O[C@@H]2O[C@@H](CO)[C@H](O)[C@@H](O)[C@@H]2NC)[C@@H](N/C(N)=N\[H])[C@@H]1O [STREPTOMYCIN] | 4 µM (≈ 2.33 µg/mL) | 8.01 |  | 
